In ChEMBL document CHEMBL1136960, “Oxidation of carbidopa by tyrosinase and its effect on murine melanoma” (Bioorg Med Chem Lett, 2009):
Active and inactive are the calls of the source. The calls are words filed in the database; no cut-off is given here.

Assays:
B16-F10 [1] = test: Cytotoxicity against mouse B16F10 cells at 250 uM after 48 hrs by MTT assay; type: functional, cell-based
Method in brief: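 B16(F10) cells at 2 × 10³ per well in RPMI 1640 with 10% FBS, 37 °C, 5% CO₂. Compound added after 24 h in quadruplicate, with 250 µM among the tested concentrations, then incubated 48 h. MTT 0.5 mg/mL for 3 h, formazan dissolved in acid–isopropanol, read at 570 nm. Survival expressed as percent of initial absorbance.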

[2] = Cytotoxicity against mouse NIH/3T3 cells by MTT assay; type: cell-based; settings: nih3t3
Method in brief: (§1)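 Control lines used: NIH3T3 (ATCC) and HECa10 (lymph node-derived). Cells seeded at 2 × 10³ per well in RPMI 1640 with 10% FBS, 37 °C, 5% CO₂. Compounds added after 24 h in quadruplicate (10–2000 µM, eleven concentrations), then 24 or 48 h exposure. MTT for 3 h, formazan dissolved in acid–isopropanol, A570. Survival is percent of initial absorbance.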

[3] = Cytotoxicity against mouse HECa10 cells by MTT assay; type: cell-based; method in brief: as §1
B16-F10 [4] = test: Cytotoxicity against mouse B16F10 cells after 24 hrs by MTT assay; type: functional, cell-based
Method in brief: (§2)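 B16(F10) murine melanoma cells seeded at 2 × 10³ per well in RPMI 1640 with 10% FBS, 37 °C, 5% CO₂. After 24 h, compounds added in quadruplicate at eleven concentrations (10–2000 µM), then incubated a further 24 or 48 h. MTT (0.5 mg/mL in PBS) for 3 h at 37 °C, formazan dissolved in acid–isopropanol, A570. Survival = absorbance at time t / initial absorbance × 100%.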

B16-F10 [5] = test: Cytotoxicity against mouse B16F10 cells after 48 hrs by MTT assay; type: functional, cell-based; method in brief: as §2

SMILES	Activity (B16-F10 [1])	Activity [2]	Activity [3]	Activity (B16-F10 [4])	Activity (B16-F10 [5])
C[C@@](Cc1ccc(O)c(O)c1)(NN)C(=O)O.O [CARBIDOPA]	Active	Toxic	Toxic		
CC(Cc1ccc(O)c(O)c1)C(=O)O (stereo unspecified)		Toxic	Toxic	Dose-dependent effect	Dose-dependent effect
Cc1cc2cc(O)c(O)cc2nn1		Toxic	Toxic	inactive	Active
